Assays:
[1] = molecular target: T1, Muscarinic acetylcholine receptor M2 (Rattus norvegicus, UniProt P10980); experiment: In vitro binding affinity towards Muscarinic acetylcholine receptor M2 was determined by measuring its ability to displace [3H]-AF-DX 384 from rat heart membranes; set-up: species or system Membrane
T1 sequence (P10980 whole entry): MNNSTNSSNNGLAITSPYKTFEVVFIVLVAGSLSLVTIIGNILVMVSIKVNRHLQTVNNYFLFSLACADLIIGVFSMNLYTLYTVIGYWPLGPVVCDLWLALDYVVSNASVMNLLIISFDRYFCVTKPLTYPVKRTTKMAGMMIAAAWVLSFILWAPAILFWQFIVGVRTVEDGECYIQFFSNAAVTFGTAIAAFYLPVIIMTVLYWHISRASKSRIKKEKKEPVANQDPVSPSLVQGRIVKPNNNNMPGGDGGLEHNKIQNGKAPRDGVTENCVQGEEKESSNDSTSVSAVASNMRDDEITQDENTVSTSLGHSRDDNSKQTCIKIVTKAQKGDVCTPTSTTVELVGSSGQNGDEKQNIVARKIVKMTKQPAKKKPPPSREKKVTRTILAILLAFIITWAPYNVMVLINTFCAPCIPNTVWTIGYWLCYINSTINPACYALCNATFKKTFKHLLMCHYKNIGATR
Summary of the method: (§1)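 Displacement binding performed by NovaScreen. For M1, the tracer was [3H]pirenzepine with bovine striatal membranes. For M2, it was [3H]AF-DX 384 with rat heart membranes. Ki values in nM were calculated by LIGAND analysis.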

[2] = molecular target: T2, Muscarinic acetylcholine receptor M1 (Bos taurus, UniProt Q8WMX0); experiment: In vitro binding affinity towards Muscarinic acetylcholine receptor M1 was determined by measuring its ability to displace [3H]pirenzepine from bovine striatal membranes; set-up: species or system Striatum, Membrane; summary of the method: as §1
T2 sequence (Q8WMX0 whole entry): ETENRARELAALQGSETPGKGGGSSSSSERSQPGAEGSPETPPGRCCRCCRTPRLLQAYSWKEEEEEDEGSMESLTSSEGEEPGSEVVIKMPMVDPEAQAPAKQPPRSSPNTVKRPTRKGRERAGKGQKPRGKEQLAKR

[3] = molecular target: Muscarinic acetylcholine receptor M3 (Cavia porcellus, UniProt Q8VH26); experiment: In vitro binding affinity towards Muscarinic acetylcholine receptor M3 was determined by measuring its ability to displace [3H]-N-methyl- Scopolamine from guinea pig ileum; type: tissue-based
Chain of Muscarinic acetylcholine receptor M3 (Q8VH26 whole entry): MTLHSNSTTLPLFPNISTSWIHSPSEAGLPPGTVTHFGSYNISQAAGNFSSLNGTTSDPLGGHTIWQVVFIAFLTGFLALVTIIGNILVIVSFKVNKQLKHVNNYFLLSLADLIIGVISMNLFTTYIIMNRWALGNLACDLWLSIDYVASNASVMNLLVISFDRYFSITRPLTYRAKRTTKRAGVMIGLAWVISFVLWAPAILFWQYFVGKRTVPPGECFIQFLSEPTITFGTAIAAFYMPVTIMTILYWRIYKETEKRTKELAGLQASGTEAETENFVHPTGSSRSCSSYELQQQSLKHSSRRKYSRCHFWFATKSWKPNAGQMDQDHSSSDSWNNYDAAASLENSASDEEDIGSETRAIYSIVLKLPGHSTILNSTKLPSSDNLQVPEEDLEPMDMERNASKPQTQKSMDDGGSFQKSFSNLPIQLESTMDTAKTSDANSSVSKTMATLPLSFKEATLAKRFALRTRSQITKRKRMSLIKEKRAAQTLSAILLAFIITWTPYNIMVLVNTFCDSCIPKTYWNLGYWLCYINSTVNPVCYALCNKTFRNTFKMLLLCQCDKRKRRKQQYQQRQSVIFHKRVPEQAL

Compound | Ki [1] [nM] | Ki [2] [nM] | Ki [3] [nM]
CN1CCC=C(c2nsnc2SCCCF)C1 | 2.2 | 7.4 | 79.7
CN1CCC=C(c2nsnc2SCCCCCF)C1 | 6.3 | 2.3 | 160
CCCCCSc1nsnc1C1=CCN(C)CC1 | 4 | 36 | > 10000

— ChEMBL document CHEMBL1128678, “Preparation of 18F-labeled muscarinic agonist with M2 selectivity” (J Med Chem, 1995)
